# Bridge positions count the residues as written; N and C are the ends. Peptide text beside a SMILES is read from it.
# Biological target: Integrin alpha-IIb/beta-3 (Homo sapiens, UniProt P08514+P05106)
# Test: Inhibition of platelet aggregation as the concentration necessary to inhibit the change in light.
# Summary of the method: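 Human gel-filtered platelets at 2 × 10^8/mL were mixed with 0.1 mg/mL human fibrinogen, 1 mM CaCl2 and compound, then aggregated with 10 µM ADP. Light transmittance was compared between control and treated samples.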
# Chain of Integrin alpha-IIb/beta-3 (P05106 27-788 limits assumed): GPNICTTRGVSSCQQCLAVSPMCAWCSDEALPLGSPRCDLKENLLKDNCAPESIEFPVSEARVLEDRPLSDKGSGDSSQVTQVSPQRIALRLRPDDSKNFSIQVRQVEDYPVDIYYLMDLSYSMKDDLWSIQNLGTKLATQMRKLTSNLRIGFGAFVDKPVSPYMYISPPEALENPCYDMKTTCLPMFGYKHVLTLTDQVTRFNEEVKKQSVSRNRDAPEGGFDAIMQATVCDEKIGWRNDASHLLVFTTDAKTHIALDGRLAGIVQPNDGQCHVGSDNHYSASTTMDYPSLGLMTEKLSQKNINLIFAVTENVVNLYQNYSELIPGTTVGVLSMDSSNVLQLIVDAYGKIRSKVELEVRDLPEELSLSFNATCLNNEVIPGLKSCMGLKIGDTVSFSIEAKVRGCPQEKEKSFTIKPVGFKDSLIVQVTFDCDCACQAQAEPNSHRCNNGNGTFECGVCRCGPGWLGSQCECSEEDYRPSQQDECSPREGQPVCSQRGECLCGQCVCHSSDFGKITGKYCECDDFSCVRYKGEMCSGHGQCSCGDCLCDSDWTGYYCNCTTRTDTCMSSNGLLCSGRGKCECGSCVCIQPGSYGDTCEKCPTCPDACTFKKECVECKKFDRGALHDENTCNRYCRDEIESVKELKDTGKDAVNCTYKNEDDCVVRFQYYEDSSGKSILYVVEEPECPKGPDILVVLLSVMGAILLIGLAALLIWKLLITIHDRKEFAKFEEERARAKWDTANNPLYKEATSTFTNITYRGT
# Chain of Integrin alpha-IIb/beta-3 (P08514 32-887 limits assumed): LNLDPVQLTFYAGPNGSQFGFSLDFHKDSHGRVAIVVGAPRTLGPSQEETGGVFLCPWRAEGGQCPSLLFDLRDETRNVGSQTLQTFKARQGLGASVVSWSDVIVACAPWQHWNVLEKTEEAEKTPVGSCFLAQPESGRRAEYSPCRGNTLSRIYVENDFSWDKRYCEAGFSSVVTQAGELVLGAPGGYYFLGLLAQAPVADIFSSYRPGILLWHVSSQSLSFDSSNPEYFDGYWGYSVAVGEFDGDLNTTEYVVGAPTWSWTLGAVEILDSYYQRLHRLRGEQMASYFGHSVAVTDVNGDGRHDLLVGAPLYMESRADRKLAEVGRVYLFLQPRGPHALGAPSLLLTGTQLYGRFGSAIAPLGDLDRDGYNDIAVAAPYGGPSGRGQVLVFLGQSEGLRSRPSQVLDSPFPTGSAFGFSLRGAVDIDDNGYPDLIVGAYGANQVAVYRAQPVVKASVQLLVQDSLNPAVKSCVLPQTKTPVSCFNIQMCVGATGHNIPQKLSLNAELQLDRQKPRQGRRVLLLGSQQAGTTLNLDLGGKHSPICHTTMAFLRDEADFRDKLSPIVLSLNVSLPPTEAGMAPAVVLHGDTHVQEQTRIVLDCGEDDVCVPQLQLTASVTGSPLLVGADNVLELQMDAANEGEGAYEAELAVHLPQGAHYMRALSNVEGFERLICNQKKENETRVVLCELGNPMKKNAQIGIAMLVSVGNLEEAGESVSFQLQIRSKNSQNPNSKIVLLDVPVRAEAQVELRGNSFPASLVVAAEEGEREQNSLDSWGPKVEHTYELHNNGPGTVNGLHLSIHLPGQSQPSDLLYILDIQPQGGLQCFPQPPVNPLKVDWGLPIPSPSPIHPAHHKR
# Chain of Integrin alpha-IIb/beta-3 (P08514 891-1039 limits assumed): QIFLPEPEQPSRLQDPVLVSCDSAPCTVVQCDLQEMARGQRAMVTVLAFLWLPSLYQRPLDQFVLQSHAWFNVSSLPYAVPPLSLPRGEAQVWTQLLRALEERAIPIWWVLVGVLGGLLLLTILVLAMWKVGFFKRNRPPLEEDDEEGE
row,SMILES,IC50 [µM]
1,CC(=O)N[C@@H](Cc1ccc(OCCCCCCN)cc1)C(=O)O [(S)-2-Acetylamino-3-[4-(6-amino-hexyloxy)-phenyl]-propionic acid],18
2,"CC(=O)N[C@H]1CSSC[C@@H](C(=O)O)NC(=O)[C@H](CC(=O)O)NC(=O)CNC(=O)[C@H](CCCNC(=N)N)NC1=O [(4S,7R,13R,16S)-16-Acetylamino-7-carboxymethyl-13-(3-guanidino-propyl)-6,9,12,15-tetraoxo-1,2-dithia-5,8,11,14-tetraaza-cycloheptadecane-4-carboxylic acid] (Ac-CRGDC-OH; disulfide 1-5)",0.68
3,CCC(=O)N[C@@H](Cc1ccc(OCCCCC2CCNCC2)cc1)C(=O)O [(S)-3-[4-(4-Piperidin-4-yl-butoxy)-phenyl]-2-propionylamino-propionic acid],0.105
4,CCCCS(=O)(=O)N[C@H](CC(=O)O)Cc1ccc(OCCCCC2CCNCC2)cc1 [(S)-3-(Butane-1-sulfonylamino)-4-[4-(4-piperidin-4-yl-butoxy)-phenyl]-butyric acid],0.14
5,NCCCCCCOc1ccc(C[C@H](NS(=O)(=O)Cc2ccccc2)C(=O)O)cc1,1.9
6,NCCCCCCCCOc1ccc(C[C@H](NC(=O)OCc2ccccc2)C(=O)O)cc1 [3-[4-(8-Amino-octyloxy)-phenyl]-2-benzyloxycarbonylamino-propionic acid],38
7,CCCS(=O)(=O)N[C@@H](Cc1ccc(OCCCCC2CCNCC2)cc1)C(=O)O [(S)-3-[4-(4-Piperidin-4-yl-butoxy)-phenyl]-2-(propane-1-sulfonylamino)-propionic acid],0.023
8,CS(=O)(=O)N[C@@H](Cc1ccc(OCCCCC2CCNCC2)cc1)C(=O)O [(S)-2-Methanesulfonylamino-3-[4-(4-piperidin-4-yl-butoxy)-phenyl]-propionic acid],0.063
9,CC(=O)N[C@@H](Cc1ccc(OCCCCC2CCNCC2)cc1)C(=O)O [(S)-2-Acetylamino-3-[4-(4-piperidin-4-yl-butoxy)-phenyl]-propionic acid],0.5
10,CCCCCC(=O)N[C@@H](Cc1ccc(OCCCCCCN)cc1)C(=O)O,5
11,O=C(N[C@@H](Cc1ccc(OCCCCN2CCNCC2)cc1)C(=O)O)OCc1ccccc1 [(S)-2-Benzyloxycarbonylamino-3-[4-(4-piperazin-1-yl-butoxy)-phenyl]-propionic acid],0.5
12,O=C(O)[C@H](Cc1ccc(OCCCCC2CCNCC2)cc1)NS(=O)(=O)/C=C/c1ccccc1 [(S)-2-((E)-2-Phenyl-ethenesulfonylamino)-3-[4-(4-piperidin-4-yl-butoxy)-phenyl]-propionic acid],0.043
13,O=C(N[C@@H](Cc1ccc(OCCCc2ccccc2)cc1)C(=O)O)OCc1ccccc1,> 1000
14,O=C(O)[C@H](Cc1ccc(OCCCCC2CCNCC2)cc1)NS(=O)(=O)c1cccs1 [(S)-3-[4-(4-Piperidin-4-yl-butoxy)-phenyl]-2-(thiophene-2-sulfonylamino)-propionic acid],0.015
15,CCCCC(=O)N[C@@H](Cc1ccc(OCCCCC2CCNCC2)cc1)C(=O)O [(S)-2-Pentanoylamino-3-[4-(4-piperidin-4-yl-butoxy)-phenyl]-propionic acid],0.047
16,O=C(O)[C@H](Cc1ccc(OCCCCC2CCNCC2)cc1)NS(=O)(=O)CCc1ccccc1 [(S)-2-(2-Phenyl-ethanesulfonylamino)-3-[4-(4-piperidin-4-yl-butoxy)-phenyl]-propionic acid],0.029
17,N=C(N)NCCC[C@H](N)C(=O)NCC(=O)N[C@@H](CC(=O)O)C(=O)N[C@@H](Cc1c[nH]c2ccccc12)C(=O)O [2-[1-[1-amino-4-amino(imino)methylamino-(1S)-butylcarboxamidomethylcarboxamido]-2-carboxy-(1S)-ethylcarboxamido]-3-(1H-3-indolyl)-(2S)-propanoic acid] (H-RGDW-OH),1.7
18,O=C(O)[C@H](Cc1ccc(OCCCCC2CCNCC2)cc1)NS(=O)(=O)c1ccccc1 [(S)-2-Benzenesulfonylamino-3-[4-(4-piperidin-4-yl-butoxy)-phenyl]-propionic acid],0.018
19,O=C(CCc1ccccc1)N[C@@H](Cc1ccc(OCCCCC2CCNCC2)cc1)C(=O)O [(S)-2-(3-Phenyl-propionylamino)-3-[4-(4-piperidin-4-yl-butoxy)-phenyl]-propionic acid],0.1

# Other lines, results leading:
row,IC50 [µM],SMILES
1,10,NCCCCCCOc1ccc(C[C@H](NC(=O)c2ccccc2)C(=O)O)cc1 [(S)-3-[4-(6-Amino-hexyloxy)-phenyl]-2-benzoylamino-propionic acid]
2,0.6,CCCCS(=O)(=O)N[C@H](CC(=O)O)Cc1ccc(OCCCC2CCNCC2)cc1 [(S)-3-(Butane-1-sulfonylamino)-4-[4-(3-piperidin-4-yl-propoxy)-phenyl]-butyric acid]
3,5.2,CN1CCN(CCCOc2ccc(C[C@H](NC(=O)OCc3ccccc3)C(=O)O)cc2)CC1 [(S)-2-Benzyloxycarbonylamino-3-{4-[3-(4-methyl-piperazin-1-yl)-propoxy]-phenyl}-propionic acid]
4,1.1,O=C(N[C@@H](Cc1ccc(OCCCCCN2CCNCC2)cc1)C(=O)O)OCc1ccccc1 [(S)-2-Benzyloxycarbonylamino-3-[4-(5-piperazin-1-yl-pentyloxy)-phenyl]-propionic acid]
5,> 100,"CC(C)(C)CC(C)(C)NCCCOc1ccc(C[C@H](NC(=O)OCc2ccccc2)C(=O)O)cc1 [(S)-2-Benzyloxycarbonylamino-3-{4-[3-(1,1,3,3-tetramethyl-butylamino)-propoxy]-phenyl}-propionic acid]"
6,0.24,O=C(N[C@@H](Cc1ccc(OC/C=C/CC2CCNCC2)cc1)C(=O)O)OCc1ccccc1 [(S)-2-Benzyloxycarbonylamino-3-[4-((E)-4-piperidin-4-yl-but-2-enyloxy)-phenyl]-propionic acid]
7,28,CC(C)(C)NCCCOc1ccc(C[C@H](NC(=O)OCc2ccccc2)C(=O)O)cc1 [(S)-2-Benzyloxycarbonylamino-3-[4-(3-tert-butylamino-propoxy)-phenyl]-propionic acid]
8,6.2,O=C(N[C@@H](Cc1ccc(OCCCC2CCNCC2)cc1)C(=O)O)OCc1ccccc1 [(S)-2-Benzyloxycarbonylamino-3-[4-(3-piperidin-4-yl-propoxy)-phenyl]-propionic acid]
9,5.7,CCCC(=O)N[C@@H](Cc1ccc(OCCCCCCN)cc1)C(=O)O [(S)-3-[4-(6-Amino-hexyloxy)-phenyl]-2-butyrylamino-propionic acid]

# — BindingDB's records for doi:10.1021/jm00042a007 (Merck Research Laboratories, 1994)
